In ChEMBL document CHEMBL1811814, “Synthesis and evaluation of indole, pyrazole, chromone and pyrimidine based conjugates for tumor growth inhibitory activities--development of highly efficacious cytotoxic agents” (Eur J Med Chem, 2010):

Assays:
Assay type in all cases: functional
Set-up in all cases: scale not given: the % may be the effect or the level left
UO-31 = assay: Growth inhibition of human UO31 cells assessed tumor cell growth at 10^-5 M
Summary of the method: (§1)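 Single-dose screen at 10^-5 M across the 60 human tumor cell line panel, run to NCI standards. The value is the percent growth of each cell line in the presence of compound. Compounds active at this dose moved on to five-concentration testing (10^-4 to 10^-8 M).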

SF-539 = assay: Growth inhibition of human SF539 cells assessed tumor cell growth at 10^-5 M
Summary of the method: (§2)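 NCI 60-human-tumor-cell-line panel screen. Each compound was tested at a single concentration of 10^-5 M, and percent growth of tumor cells was recorded for each cell line. Growth inhibition was expressed from these percent-growth values.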

U-251 = assay: Growth inhibition of human U251 cells assessed tumor cell growth at 10^-5 M; summary of the method: as §1
ACHN = assay: Growth inhibition of human ACHN cells assessed tumor cell growth at 10^-5 M; summary of the method: as §2
HL-60(TB) = assay: Growth inhibition of human HL-60(TB) cells assessed tumor cell growth at 10^-5 M
Summary of the method: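 HL-60(TB), part of the 60-line panel, tested at a single concentration of 10^-5 M. The read-out is percent tumor cell growth relative to untreated growth.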

HCT-15 = assay: Growth inhibition of human HCT15 cells assessed tumor cell growth at 10^-5 M; summary of the method: as §2
NCI-H23 = assay: Growth inhibition of human NCI-H23 cells assessed tumor cell growth at 10^-5 M; summary of the method: as §2
MDA-MB-468 = assay: Growth inhibition of human MDA-MB-468 cells assessed tumor cell growth at 10^-5 M; summary of the method: as §2
OVCAR-4 = assay: Growth inhibition of human OVCAR4 cells assessed tumor cell growth at 10^-5 M; summary of the method: as §2
NCI-H226 = assay: Growth inhibition of human NCI-H226 cells assessed tumor cell growth at 10^-5 M; summary of the method: as §2
A498 = assay: Growth inhibition of human A498 cells assessed tumor cell growth at 10^-5 M; summary of the method: as §2
SF-268 = assay: Growth inhibition of human SF268 cells assessed tumor cell growth at 10^-5 M; summary of the method: as §2
SNB-19 = assay: Growth inhibition of human SNB19 cells assessed tumor cell growth at 10^-5 M; summary of the method: as §1
OVCAR-5 = assay: Growth inhibition of human OVCAR5 cells assessed tumor cell growth at 10^-5 M; summary of the method: as §2
SK-MEL-5 = assay: Growth inhibition of human SK-MEL-5 cells assessed tumor cell growth at 10^-5 M; summary of the method: as §2
[1] = Growth inhibition of human […] cells assessed tumor cell growth at 10^-5 M; summary of the method: as §2
TK-10 = assay: Growth inhibition of human TK10 cells assessed tumor cell growth at 10^-5 M; summary of the method: as §1
M14 = assay: Growth inhibition of human M14 cells assessed tumor cell growth at 10^-5 M; summary of the method: as §2
CCRF-CEM = assay: Growth inhibition of human CCRF-CEM cells assessed tumor cell growth at 10^-5 M; summary of the method: as §2
COLO 205 = assay: Growth inhibition of human COLO205 cells assessed tumor cell growth at 10^-5 M; summary of the method: as §2
HCT-116 = assay: Growth inhibition of human HCT116 cells assessed tumor cell growth at 10^-5 M; summary of the method: as §2
LOX IMVI = assay: Growth inhibition of human LOXIMVI cells assessed tumor cell growth at 10^-5 M; summary of the method: as §2
Malme-3M = assay: Growth inhibition of human MALME-3M cells assessed tumor cell growth at 10^-5 M; summary of the method: as §2
SK-MEL-28 = assay: Growth inhibition of human SK-MEL-28 cells assessed tumor cell growth at 10^-5 M; summary of the method: as §2
SK-MEL-2 = assay: Growth inhibition of human SK-MEL-2 cells assessed tumor cell growth at 10^-5 M; summary of the method: as §2
SW-620 = assay: Growth inhibition of human SW620 cells assessed tumor cell growth at 10^-5 M; summary of the method: as §1
OVCAR-8 = assay: Growth inhibition of human OVCAR8 cells assessed tumor cell growth at 10^-5 M; summary of the method: as §2
786-0 = assay: Growth inhibition of human 786-0 cells assessed tumor cell growth at 10^-5 M; summary of the method: as §2
HT-29 = assay: Growth inhibition of human HT-29 cells assessed tumor cell growth at 10^-5 M; summary of the method: as §2
BT-549 = assay: Growth inhibition of human BT549 cells assessed tumor cell growth at 10^-5 M; summary of the method: as §2
SF-295 = assay: Growth inhibition of human SF295 cells assessed tumor cell growth at 10^-5 M; summary of the method: as §2
SK-OV-3 = assay: Growth inhibition of human SKOV3 cells assessed tumor cell growth at 10^-5 M; summary of the method: as §2
T47D = assay: Growth inhibition of human T47D cells assessed tumor cell growth at 10^-5 M; summary of the method: as §1
NCI-H522 = assay: Growth inhibition of human NCI-H522 cells assessed tumor cell growth at 10^-5 M; summary of the method: as §2
UACC-62 = assay: Growth inhibition of human UACC62 cells assessed tumor cell growth at 10^-5 M; summary of the method: as §1
HOP-62 = assay: Growth inhibition of human HOP62 cells assessed tumor cell growth at 10^-5 M; summary of the method: as §2
[2] = Growth inhibition of human Hs 578T cells assessed tumor cell growth at 10^-5 M; summary of the method: as §2
NCI-H460 = assay: Growth inhibition of human NCI-H460 cells assessed tumor cell growth at 10^-5 M; summary of the method: as §2
MOLT-4 = assay: Growth inhibition of human MOLT4 cells assessed tumor cell growth at 10^-5 M; summary of the method: as §2
EKVX = assay: Growth inhibition of human EKVX cells assessed tumor cell growth at 10^-5 M; summary of the method: as §2
NCI/ADR-RES = assay: Growth inhibition of human NCI/ADR-RES cells assessed tumor cell growth at 10^-5 M; summary of the method: as §2
MDA-MB-231 = assay: Growth inhibition of human MDA-MB-231 cells assessed tumor cell growth at 10^-5 M; summary of the method: as §2
HCC 2998 = assay: Growth inhibition of human HCC2998 cells assessed tumor cell growth at 10^-5 M; summary of the method: as §2
MDA-MB-435 = assay: Growth inhibition of human MDA-MB-435 cells assessed tumor cell growth at 10^-5 M; summary of the method: as §2
A549 = assay: Growth inhibition of human A549 cells assessed tumor cell growth at 10^-5 M; summary of the method: as §2
CAKI-1 = assay: Growth inhibition of human Caki1 cells assessed tumor cell growth at 10^-5 M; summary of the method: as §2
KM12 = assay: Growth inhibition of human KM12 cells assessed tumor cell growth at 10^-5 M; summary of the method: as §2
OVCAR-3 = assay: Growth inhibition of human OVCAR3 cells assessed tumor cell growth at 10^-5 M; summary of the method: as §2
UACC-257 = assay: Growth inhibition of human UACC257 cells assessed tumor cell growth at 10^-5 M; summary of the method: as §1
K562 = assay: Growth inhibition of human K562 cells assessed tumor cell growth at 10^-5 M; summary of the method: as §2
DU-145 = assay: Growth inhibition of human DU145 cells assessed tumor cell growth at 10^-5 M; summary of the method: as §2
RXF 393 = assay: Growth inhibition of human RXF393 cells assessed tumor cell growth at 10^-5 M; summary of the method: as §2
SN12C = assay: Growth inhibition of human SN12C cells assessed tumor cell growth at 10^-5 M; summary of the method: as §2
NCI-H322M = assay: Growth inhibition of human NCI-H322M cells assessed tumor cell growth at 10^-5 M; summary of the method: as §2
MCF7 = assay: Growth inhibition of human MCF7 cells assessed tumor cell growth at 10^-5 M; summary of the method: as §2
SNB-75 = assay: Growth inhibition of human SNB75 cells assessed tumor cell growth at 10^-5 M; summary of the method: as §1
HOP-92 = assay: Growth inhibition of human HOP92 cells assessed tumor cell growth at 10^-5 M; summary of the method: as §2
PC-3 = assay: Growth inhibition of human PC3 cells assessed tumor cell growth at 10^-5 M; summary of the method: as §2
IGROV-1 = assay: Growth inhibition of human IGROV1 cells assessed tumor cell growth at 10^-5 M; summary of the method: as §2

## CC1=NN(c2cccc(Cl)c2)C(=O)/C1=C\c1cn(S(=O)(=O)c2ccc(C)cc2)c2ccccc12
UO-31
  Activity: 78.22%
SF-539
  Activity: 114%
U-251
  Activity: 102.73%
ACHN
  Activity: 97.51%
HL-60(TB)
  Activity: 114.07%
HCT-15
  Activity: 105.27%
NCI-H23
  Activity: 83.92%
MDA-MB-468
  Activity: 118.75%
OVCAR-4
  Activity: 103.09%
NCI-H226
  Activity: 79.93%
A498
  Activity: 117.06%
SF-268
  Activity: 103.69%
SNB-19
  Activity: 114.11%
OVCAR-5
  Activity: 88.09%
SK-MEL-5
  Activity: 105.66%
[1]
  Activity: 113.1%
TK-10
  Activity: 166.55%
M14
  Activity: 82.05%
CCRF-CEM
  Activity: 134.54%
COLO 205
  Activity: 142.35%
HCT-116
  Activity: 88.23%
LOX IMVI
  Activity: 97.36%
Malme-3M
  Activity: 114.11%
SK-MEL-28
  Activity: 125.16%
SK-MEL-2
  Activity: 113.68%
SW-620
  Activity: 98.36%
OVCAR-8
  Activity: 107.68%
786-0
  Activity: 94.95%
HT-29
  Activity: 122.1%
BT-549
  Activity: 111.59%
SF-295
  Activity: 114.23%
SK-OV-3
  Activity: 105.37%
T47D
  Activity: 91.46%
NCI-H522
  Activity: 107.2%
UACC-62
  Activity: 86.46%
HOP-62
  Activity: 62.28%
[2]
  Activity: 115.57%
NCI-H460
  Activity: 119.39%
MOLT-4
  Activity: 173.14%
EKVX
  Activity: 97.98%
NCI/ADR-RES
  Activity: 85.11%
MDA-MB-231
  Activity: 85.37%
HCC 2998
  Activity: 88.49%
MDA-MB-435
  Activity: 105.48%
A549
  Activity: 108.98%
CAKI-1
  Activity: 87.81%
KM12
  Activity: 109.5%
OVCAR-3
  Activity: 110.25%
UACC-257
  Activity: 114.55%
K562
  Activity: 138.24%
DU-145
  Activity: 114.18%
RXF 393
  Activity: 137.02%
SN12C
  Activity: 97.46%
NCI-H322M
  Activity: 105.18%
MCF7
  Activity: 113.07%
SNB-75
  Activity: 89.33%

## C#CCN1C(=O)/C(=C\c2cn(CC#C)c3ccccc23)c2ccccc21
UO-31
  Activity: 74.9%
SF-539
  Activity: 91.5%
U-251
  Activity: 98.4%
ACHN
  Activity: 92.7%
HL-60(TB)
  Activity: 101.9%
HCT-15
  Activity: 104%
NCI-H23
  Activity: 92%
MDA-MB-468
  Activity: 133%
NCI-H226
  Activity: 86.5%
A498
  Activity: 101%
SF-268
  Activity: 95.6%
SNB-19
  Activity: 96.7%
HOP-92
  Activity: 75.1%
OVCAR-5
  Activity: 101%
SK-MEL-5
  Activity: 91%
[1]
  Activity: 90.9%
TK-10
  Activity: 112%
M14
  Activity: 98.6%
CCRF-CEM
  Activity: 86%
COLO 205
  Activity: 77.9%
HCT-116
  Activity: 97.4%
PC-3
  Activity: 80%
LOX IMVI
  Activity: 103%
Malme-3M
  Activity: 161%
SK-MEL-2
  Activity: 99.8%
SW-620
  Activity: 102%
OVCAR-8
  Activity: 95.6%
786-0
  Activity: 109%
HT-29
  Activity: 101%
BT-549
  Activity: 96.7%
SK-OV-3
  Activity: 97.8%
T47D
  Activity: 96.4%
NCI-H522
  Activity: 96.6%
UACC-62
  Activity: 78.4%
HOP-62
  Activity: 102%
[2]
  Activity: 105%
NCI-H460
  Activity: 98.6%
MOLT-4
  Activity: 87.3%
NCI/ADR-RES
  Activity: 106%
MDA-MB-231
  Activity: 82.7%
HCC 2998
  Activity: 107%
MDA-MB-435
  Activity: 114%
A549
  Activity: 98.9%
CAKI-1
  Activity: 120%
KM12
  Activity: 101%
OVCAR-3
  Activity: 102%
UACC-257
  Activity: 97.8%
K562
  Activity: 87.4%
DU-145
  Activity: 109%
RXF 393
  Activity: 126%
IGROV-1
  Activity: 91.2%
SN12C
  Activity: 89.2%
NCI-H322M
  Activity: 110%
